Experimental data reported in publication PMC6957258 (Bioorganic & medicinal chemistry, 2013).
Where two headings read alike, the source gives them in different places.

Legend:
human TRPV1 [1] = target: T1, human TRPV1 (Homo sapiens, UniProt Q8NER1); test: FLIPR antagonism of pH activation, hTRPV1 in CHO cells; format: cell-based; conditions: read-out: IC50 [pH], inhibition of pH activation
[2] = system: capsaicin-induced hypothermia; test: Capsaicin-induced hypothermia in mice; format: in vivo; conditions: for inhibition of the effect of capsaicin on body temperature: 0.3 mg/Kg po 15 min before capsaicin 3 mg/Kg ip
How it was run: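 Mice, n = 5 per group. Body temperature (°C) was recorded after capsaicin challenge, with readings taken up to 60 min. Data are given as mean ± SEM and compared with vehicle-treated animals, with significance at p < 0.05.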

[3] = system: CCI-induced cold allodynia (neuropathic pain model); conditions: rat, po; cited from earlier work
human TRPV1 [4] = target: T1, human TRPV1; test: FLIPR antagonism of capsaicin; format: cell-based
[5] = system: capsaicin-induced hypothermia; conditions: mice; cited from earlier work

T1 sequence (Q8NER1 whole entry): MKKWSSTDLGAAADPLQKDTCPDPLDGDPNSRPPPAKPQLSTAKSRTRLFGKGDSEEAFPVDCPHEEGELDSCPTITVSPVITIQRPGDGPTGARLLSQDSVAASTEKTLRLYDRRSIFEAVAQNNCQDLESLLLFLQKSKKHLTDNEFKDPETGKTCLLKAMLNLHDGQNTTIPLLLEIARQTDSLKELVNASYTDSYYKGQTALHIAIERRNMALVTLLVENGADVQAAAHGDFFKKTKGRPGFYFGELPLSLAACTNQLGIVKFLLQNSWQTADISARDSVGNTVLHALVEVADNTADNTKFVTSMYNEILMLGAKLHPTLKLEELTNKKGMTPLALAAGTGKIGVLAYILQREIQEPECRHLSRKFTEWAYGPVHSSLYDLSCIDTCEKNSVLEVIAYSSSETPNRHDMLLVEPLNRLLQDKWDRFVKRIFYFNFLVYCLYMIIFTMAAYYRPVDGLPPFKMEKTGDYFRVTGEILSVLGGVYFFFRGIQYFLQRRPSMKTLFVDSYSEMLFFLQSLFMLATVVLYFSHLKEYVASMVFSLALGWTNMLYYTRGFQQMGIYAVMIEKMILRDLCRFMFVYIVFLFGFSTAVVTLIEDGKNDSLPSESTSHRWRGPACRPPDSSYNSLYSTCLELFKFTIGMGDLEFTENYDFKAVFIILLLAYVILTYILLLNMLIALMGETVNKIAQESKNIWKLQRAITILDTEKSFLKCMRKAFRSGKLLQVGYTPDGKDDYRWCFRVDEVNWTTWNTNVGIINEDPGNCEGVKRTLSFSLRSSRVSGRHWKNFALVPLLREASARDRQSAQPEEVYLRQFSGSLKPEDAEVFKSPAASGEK

| SMILES | IC50 (human TRPV1 [1]) [nM] | other results |
| --- | --- | --- |
| C[C@@H](C(=O)NCc1ccc(C(F)(F)F)nc1SC1CCCCC1)c1ccc(NS(C)(=O)=O)c(F)c1 [24R, (R)-N-((2-(Cyclohexylthio)-6-(trifluoromethyl)pyridin-3-yl)methyl)-2-(3-fluoro-4-(methylsulfonamido)phenyl)propanamide] | > 1000 |  |
| C[C@H](C(=O)NCc1ccc(C(F)(F)F)nc1SC1CCCCC1)c1ccc(NS(C)(=O)=O)c(F)c1 [24S, (S)-N-((2-(Cyclohexylthio)-6-(trifluoromethyl)pyridin-3-yl)methyl)-2-(3-fluoro-4-(methylsulfonamido)phenyl)propanamide] |  | effect on capsaicin-induced hypothermia [2]: blocked capsaicin-induced hypothermia; inhibition of the effect of capsaicin on body temperature ([2]; at 15 min): partial inhibition; inhibition of the effect of capsaicin on body temperature ([2]; at 30 min): completely inhibited |
| C[C@H](C(=O)NCc1ccc(C(C)(C)C)cc1)c1ccc(NS(C)(=O)=O)c(F)c1 [compound 1] |  | ED50 anti-allodynic efficacy [3]: 26.6 mg/kg |
| CC1CCN(c2nc(C(F)(F)F)ccc2CNC(=O)[C@@H](C)c2ccc(NS(C)(=O)=O)c(F)c2)CC1 [compound 2] |  | fold better than prototype 1 for CAP antagonism (human TRPV1 [4]; ratio versus 1): approximately 100 fold; ED50 anti-allodynic efficacy [3]: 0.9 mg/kg; effect on capsaicin-induced hypothermia [5]: blocked capsaicin-induced hypothermia |
| CC(C(=O)NCc1ccc(C(F)(F)F)nc1SCC(F)(F)F)c1ccc(NS(C)(=O)=O)c(F)c1 (centres unmarked) [compound 11, 2-(3-Fluoro-4-(methylsulfonamido)phenyl)-N-((2-(2,2,2-trifluoroethylthio)-6-(trifluoromethyl)pyridin-3-yl)methyl) propanamide] | > 1000 |  |
| CC(C(=O)NCc1ccc(C(F)(F)F)nc1SCCC(=O)O)c1ccc(NS(C)(=O)=O)c(F)c1 (centres unmarked) [compound 20, 3-(3-((2-(3-Fluoro-4-(methylsulfonamido)phenyl)propanamido)methyl)-6-(trifluoromethyl)pyridin-2-ylthio) propanoic acid] | > 1000 |  |
| CC(C(=O)NCc1ccc(C(F)(F)F)nc1SCCC(=O)N1CCCC1)c1ccc(NS(C)(=O)=O)c(F)c1 (centres unmarked) [compound 22, 2-(3-Fluoro-4-(methylsulfonamido)phenyl)-N-((2-(3-oxo-3-(pyrrolidin-1-yl)propylthio)-6-(trifluoromethyl)pyridin-3-yl)methyl)propanamide] | > 1000 |  |
| CC(C(=O)NCc1ccc(C(F)(F)F)nc1SC1CCCC1)c1ccc(NS(C)(=O)=O)c(F)c1 (centres unmarked) [compound 23, N-((2-(Cyclopentylthio)-6-(trifluoromethyl)pyridin-3-yl)methyl)-2-(3-fluoro-4-(methylsulfonamido)phenyl)propanamide] | > 1000 |  |
| CC(C(=O)NCc1ccc(C(F)(F)F)nc1[S+]([O-])C1CCCCC1)c1ccc(NS(C)(=O)=O)c(F)c1 (centres unmarked) [compound 25, N-((2-(Cyclohexylsulfinyl)-6-(trifluoromethyl)pyridin-3-yl)methyl)-2-(3-fluoro-4-(methylsulfonamido)phenyl)propanamide] | > 1000 |  |
| CC(C(=O)NCc1ccc(C(F)(F)F)nc1S(=O)(=O)C1CCCCC1)c1ccc(NS(C)(=O)=O)c(F)c1 (centres unmarked) [compound 26, N-((2-(Cyclohexylsulfonyl)-6-(trifluoromethyl)pyridin-3-yl)methyl)-2-(3-fluoro-4-(methylsulfonamido)phenyl)propanamide] | > 1000 |  |
| CC(C(=O)NCc1ccc(C(F)(F)F)nc1SC1CCCCC1C)c1ccc(NS(C)(=O)=O)c(F)c1 (centres unmarked) [compound 28, 2-(3-Fluoro-4-(methylsulfonamido)phenyl)-N-((2-(2-methylcyclohexylthio)-6-(trifluoromethyl)pyridin-3-yl)methyl)propanamide] | > 1000 |  |
| CCC1CCC(Sc2nc(C(F)(F)F)ccc2CNC(=O)C(C)c2ccc(NS(C)(=O)=O)c(F)c2)CC1 (centres unmarked) [compound 29, N-((2-(4-Ethylcyclohexylthio)-6-(trifluoromethyl)pyridin-3-yl)methyl)-2-(3-fluoro-4-(methylsulfonamido)phenyl)propanamide] | > 1000 |  |
| CC(C(=O)NCc1ccc(C(F)(F)F)nc1SCC1CCCCC1)c1ccc(NS(C)(=O)=O)c(F)c1 (centres unmarked) [compound 31, N-((2-(Cyclohexylmethylthio)-6-(trifluoromethyl)pyridin-3-yl)methyl)-2-(3-fluoro-4-(methylsulfonamido)phenyl)propanamide] |  | fold less potent than 24 (human TRPV1 [4]; ratio of Ki(CAP) versus 24): 2.5 fold |
| CC(C(=O)NCc1ccc(C(F)(F)F)nc1SCc1ccco1)c1ccc(NS(C)(=O)=O)c(F)c1 (centres unmarked) [compound 37, 2-(3-Fluoro-4-(methylsulfonamido)phenyl)-N-((2-(furan-2-ylmethylthio)-6-(trifluoromethyl)pyridin-3-yl)methyl)propanamide] | > 1000 |  |
| CC(C(=O)NCc1ccc(C(F)(F)F)nc1SCc1cccs1)c1ccc(NS(C)(=O)=O)c(F)c1 (centres unmarked) [compound 38, 2-(3-Fluoro-4-(methylsulfonamido)phenyl)-N-((2-(thiophen-2-ylmethylthio)-6-(trifluoromethyl)pyridin-3-yl)methyl)propanamide] | > 1000 |  |
| CC(C)C[C@H](CN)CC(=O)O [pregabalin] |  | ED50 anti-allodynic efficacy [3]: 42.2 mg/kg |
